Data taken from PMC8444931 (Clinical and Translational Science, 2021).

Assays:
[1] = metabolite identification in human hepatocytes; assay type: in vitro ADME
[2] = metabolite identification in dog hepatocytes; assay type: in vitro ADME
[3] = elimination in the rat; assay type: in vivo; conditions: preclinical data
[4] = phase I part B; assay type: in vivo, human
Summary of the method: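 Double-blind, randomized, placebo-controlled multiple ascending dose study in healthy adults aged 18–50 (FEV1 ≥80% predicted). Three cohorts of 10 (8 active, 2 placebo) got nebulized 1, 3 or 10 mg or placebo once daily for 7 days, staying in residence through day 9. Monitoring covered exams, vital signs, 12-lead ECGs, spirometry, clinical labs and MedDRA-coded TEAEs; follow-up came 1 week (±2 days) after the last dose.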

[5] = phase I part A; assay type: in vivo, human; conditions: for TEAE Cough / TEAE Dizziness / TEAE Headache / TEAE related to nezulcitinib / Total participants with TEAEs: part A
Summary of the method: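 Healthy adults aged 18–50 (BMI 18–32 kg/m^2, FEV1 ≥80% predicted) in a double-blind, randomized, placebo-controlled single ascending dose study. Three cohorts of 8 (6 active, 2 placebo) got one nebulized dose of 1, 3 or 10 mg or placebo; a sentinel pair was dosed ≥24 h first. TEAEs were coded by MedDRA, with follow-up 1 week (±2 days) post-dose.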

[6] = phase I part B plasma pharmacokinetics; assay type: in vivo, human; conditions: for DN AUCtau / DN Cmax,ss: dose normalized; for DN AUCtau / DN Cmax,ss / Ctrough,ss: geometric mean (geometric CV%); for AUC / Cmax / Tmax: human, inhaled; for AUC / Cmax / Tmax / Ctrough,ss: plasma
Summary of the method: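 Healthy adults got nebulized 1, 3 or 10 mg once daily for 7 days. Serial blood was drawn through 24 h after the day-1 dose and from predose through 48 h after the day-7 dose; troughs were drawn predose on days 3–6. Day-7 parameters, including dose-normalized values, were given as geometric mean (geometric CV%). Accumulation ratios were AUCtau/day-1 AUC0-24 and Cmax,ss/day-1 Cmax.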

[7] = target: JAK1 (Homo sapiens, UniProt P23458); assay: biochemical
Sequence of JAK1 (P23458 875-1153 limits assumed): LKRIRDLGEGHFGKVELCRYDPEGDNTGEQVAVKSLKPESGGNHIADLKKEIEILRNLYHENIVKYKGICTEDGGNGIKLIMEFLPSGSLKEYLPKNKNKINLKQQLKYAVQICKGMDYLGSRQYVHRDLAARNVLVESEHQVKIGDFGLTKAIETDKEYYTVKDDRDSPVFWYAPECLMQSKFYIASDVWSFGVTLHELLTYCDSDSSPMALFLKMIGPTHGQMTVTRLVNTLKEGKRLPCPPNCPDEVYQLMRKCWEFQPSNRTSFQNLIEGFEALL

[8] = tested on: JAK; assay: cell‐based assays of JAK inhibition; conditions: Homo sapiens, Epithelial cell, read-out: most potent half‐maximal JAK inhibition (IC50) in a cell‐based assay
[9] = tested on: cytokine‐induced STAT6 phosphorylation; assay: cytokine‐induced STAT6 phosphorylation in bronchial epithelial cell lines; assay type: cell-based; conditions: data on file, Theravance Biopharma
[10] = metabolism in dog lung S9 fractions; assay type: in vitro ADME; conditions: dog lung S9 fortified with 3'‐phosphate‐5'‐phosphosulfate; data on file
[11] = target: T1, Tyk2 (Homo sapiens, UniProt P29597); assay: biochemical
T1 sequence (P29597 897-1176 limits assumed): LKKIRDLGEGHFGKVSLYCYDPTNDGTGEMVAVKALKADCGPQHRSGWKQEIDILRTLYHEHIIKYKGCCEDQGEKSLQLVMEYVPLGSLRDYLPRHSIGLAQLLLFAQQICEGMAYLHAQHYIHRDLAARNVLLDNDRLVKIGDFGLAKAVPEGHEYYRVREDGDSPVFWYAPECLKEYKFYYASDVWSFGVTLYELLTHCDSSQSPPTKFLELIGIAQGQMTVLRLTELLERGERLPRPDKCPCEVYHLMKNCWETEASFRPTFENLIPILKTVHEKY

[12] = metabolism in rat lung S9; assay type: in vitro ADME; conditions: data on file
[13] = metabolite identification in rat hepatocytes; assay type: in vitro ADME
[14] = phase I part A plasma pharmacokinetics; assay type: in vivo, human; conditions: for Tmax / AUC(0-t) / Cmax / Vd/F: human, plasma, inhaled or intranasal
Summary of the method: (§1)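 Healthy adults got a single nebulized dose (1, 3 or 10 mg). Blood and urine were sampled predose and over 72 h postdose. Plasma and urine PK parameters were estimated per participant and summarized as geometric mean (CV%). Urinary excretion was expressed as cumulative percentage of administered dose.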

[15] = assay type: physicochemical; conditions: PARI eFlow nebulizer, dose range 0.1–10 mg
[16] = target: JAK2 (Homo sapiens, UniProt O60674); assay: biochemical
Sequence of JAK2 (O60674 849-1124 limits assumed): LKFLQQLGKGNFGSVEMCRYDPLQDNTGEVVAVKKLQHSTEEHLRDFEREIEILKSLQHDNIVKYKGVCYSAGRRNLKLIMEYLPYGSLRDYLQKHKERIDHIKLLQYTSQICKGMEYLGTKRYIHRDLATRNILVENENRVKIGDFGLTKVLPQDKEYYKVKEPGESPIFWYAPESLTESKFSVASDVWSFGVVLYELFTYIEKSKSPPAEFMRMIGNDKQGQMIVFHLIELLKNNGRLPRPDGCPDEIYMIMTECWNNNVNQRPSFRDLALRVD

[17] = human plasma protein binding; assay type: in vitro ADME
[18] = metabolism in human lung S9; assay type: in vitro ADME; conditions: data on file
[19] = phase I part A urine pharmacokinetics; assay type: in vivo, human; conditions: geometric mean (CV%)
Summary of the method: as §1

[20] = tested on: COVID‐19; conditions: phase III RUXCOVID study; cited from earlier work
[21] = tested on: COVID‐19; conditions: in combination with remdesivir, patients with COVID‐19; cited from earlier work
[22] = one participant, 10 mg, part B, by day 9, deemed not related to study drug
[23] = part B, 1 mg once daily for 7 days (n = 8)
[24] = part B, 3 mg once daily for 7 days (n = 8)
[25] = part B, 10 mg once daily for 7 days (n = 8)
[26] = part B, all nezulcitinib doses, Total (n = 24)
[27] = all nezulcitinib doses, Total (n = 18)
[28] = single inhaled dose 1 mg (n = 6)
[29] = single inhaled dose 3 mg (n = 6)
[30] = single inhaled dose 10 mg (n = 6)

## CCc1cc(O)ccc1-c1ccc2c(-c3nc4c([nH]3)CN(C(C)C)[C@H](C(=O)N3CC(N(C)C)C3)C4)n[nH]c2c1 [Nezulcitinib]
[1]
  primary metabolite: an oxidation, methylation, and glucuronidation product
[2]
  primary metabolite: sulfation product
[3]
  amount eliminated in the urine and bile as unchanged compound: minor amount
[4]; [22]
  alanine aminotransferase (ALT) elevation: 3.8 × ULN
  aspartate aminotransferase (AST) elevation: approximately 2.8 × ULN
[4]; [23]
  Moderate or severe TEAEs: 0 n (%)
  TEAE Cough: 0 n (%)
  TEAE Dizziness: 1 (13) n (%)
  TEAE Headache: 1 (13) n (%)
  TEAE Lethargy: 1 (13) n (%)
  TEAE Medical device site reaction: 0 n (%)
  TEAE related to nezulcitinib: 0 n (%)
  Total participants with TEAEs: 4 (50) n (%)
[4]; [24]
  Moderate or severe TEAEs: 0 n (%)
  TEAE Cough: 2 (25) n (%)
  TEAE Dizziness: 1 (13) n (%)
  TEAE Headache: 3 (38) n (%)
  TEAE Lethargy: 0 n (%)
  TEAE Medical device site reaction: 0 n (%)
  TEAE related to nezulcitinib: 0 n (%)
  Total participants with TEAEs: 3 (38) n (%)
[4]; [25]
  Moderate or severe TEAEs: 2 (25) n (%)
  TEAE Cough: 3 (38) n (%)
  TEAE Dizziness: 1 (13) n (%)
  TEAE Headache: 0 n (%)
  TEAE Lethargy: 0 n (%)
  TEAE Medical device site reaction: 1 (13) n (%)
  TEAE related to nezulcitinib: 1 (13) n (%)
  Total participants with TEAEs: 6 (75) n (%)
[4]; [26]
  TEAE Cough: 5 (21) n (%)
  TEAE Dizziness: 3 (13) n (%)
  TEAE Headache: 4 (17) n (%)
  TEAE Lethargy: 1 (4) n (%)
  TEAE Medical device site reaction: 1 (4) n (%)
  TEAE related to nezulcitinib: 1 (4) n (%)
  Total participants with TEAEs: 13 (54) n (%)
[4]; parts A and B
  changes from baseline in vital sign and ECG assessments: No clinically significant changes
  severe or serious AEs: No severe or serious AEs
[4]; single daily doses up to 10 mg for 7 days, healthy participants
  tolerability: generally well‐tolerated
[5]; [27]
  TEAE Cough: 2 (11) n (%)
  TEAE Dizziness: 2 (11) n (%)
  TEAE Headache: 1 (6) n (%)
  TEAE related to nezulcitinib: 0 n (%)
  Total participants with TEAEs: 6 (33) n (%)
[5]; [28]
  TEAE Cough: 1 (17) n (%)
  TEAE Dizziness: 1 (17) n (%)
  TEAE Headache: 1 (17) n (%)
  TEAE related to nezulcitinib: 0 n (%)
  Total participants with TEAEs: 4 (67) n (%)
[5]; [29]
  TEAE Cough: 0 n (%)
  TEAE Dizziness: 0 n (%)
  TEAE Headache: 0 n (%)
  TEAE related to nezulcitinib: 0 n (%)
  Total participants with TEAEs: 0 n (%)
[5]; [30]
  TEAE Cough: 1 (17) n (%)
  TEAE Dizziness: 1 (17) n (%)
  TEAE Headache: 0 n (%)
  TEAE related to nezulcitinib: 0 n (%)
  Total participants with TEAEs: 2 (33) n (%)
[5]; single inhaled dose, healthy participants
  tolerability: generally well‐tolerated
[6]; part B day 7, 1 mg once daily
  DN AUCtau: 21.0 (25.7) ng•h/ml/mg
  DN Cmax,ss: 5.6 (24.1) ng/ml/mg
  Ctrough,ss: 0.2 (29.5) ng/ml
[6]; part B day 7, 3 mg once daily
  DN AUCtau: 17.2 (32.5) ng•h/ml/mg
  DN Cmax,ss: 5.9 (42.6) ng/ml/mg
  Ctrough,ss: 0.3 (39.0) ng/ml
[6]; part B day 7, 10 mg once daily
  DN AUCtau: 17.8 (65.0) ng•h/ml/mg
  DN Cmax,ss: 5.0 (46.4) ng/ml/mg
  Ctrough,ss: 1.1 (83.6) ng/ml
[6]; 1 mg
  AUC: 21 ng·h/mL
  Cmax: 5.6 ng/mL
  Tmax: 1 h
[6]; 3 mg
  AUC: 51.6 ng·h/mL
  Cmax: 17.6 ng/mL
  Tmax: 1 h
[6]; 10 mg
  AUC: 178 ng·h/mL
  Cmax: 49.6 ng/mL
  Tmax: 1 h
[6]; part B, 7 days of once‐daily dosing 1, 3, 10 mg
  dose proportionality of plasma exposures (Cmax and AUC0–t): increased proportionally
[6]; part B, once‐daily dosing, from daily plasma trough concentrations
  time to steady‐state plasma concentrations: ≤ 4 days
[7]
  Ki: 0.0501 nM
[8]
  IC50: 12.6 nM
[9]
  inhibition of cytokine‐induced STAT6 phosphorylation: inhibits
[10]
  metabolic stability in lung S9: extensive conversion to the sulfation product
[11]
  Ki: 0.631 nM
[12]
  metabolic stability in lung S9: relatively stable
[13]
  primary metabolite: sulfation product
[14]
  Tmax: ~1 h
[14]; 1 mg
  AUC(0-t): 18.7 ng·h/mL
  Cmax: 5.5 ng/mL
  Vd/F: 1390 L
[14]; 3 mg
  AUC(0-t): 45.2 ng·h/mL
  Cmax: 13.8 ng/mL
  Tmax: 1 h
  Vd/F: 2300 L
[14]; 10 mg
  AUC(0-t): 157 ng·h/mL
  Cmax: 47.3 ng/mL
  Tmax: 1 h
  Vd/F: 2200 L
[14]; part A, single dose 1, 3, 10 mg
  dose proportionality of plasma exposures (Cmax and AUC0‐t): increased proportionally
[15]
  emitted fine particle dose, of the nominal dose: 40%
[16]
  Ki: 0.0251 nM
[17]
  fraction unbound: 0.019
[18]
  metabolic stability in lung S9: relatively stable
[19]; single inhaled dose 1 mg
  Cum%Dose (cumulative percentage of administered dose excreted): 0.97 (38.3) %
[19]; single inhaled dose 3 mg
  Cum%Dose (cumulative percentage of administered dose excreted): 0.72 (17.5) %
[19]; single inhaled dose 10 mg
  Cum%Dose (cumulative percentage of administered dose excreted): 0.84 (41.6) %

## N#CC[C@H](C1CCCC1)n1cc(-c2ncnc3[nH]ccc23)cn1 [ruxolitinib]
[20]
  primary end point: did not meet its primary end point

## CCS(=O)(=O)N1CC(CC#N)(n2cc(-c3ncnc4[nH]ccc34)cn2)C1 [baricitinib]
[21]
  recovery time: significantly shortened recovery time
